The text below walks through data of ChEMBL document CHEMBL3526066, “In vitro metabolism of 17-(dimethylaminoethylamino)-17-demethoxygeldanamycin in human liver microsomes” (Drug Metab Dispos, 2011).

Series [1] relates to Liver microsome. The experiment in a line: Drug metabolism in human liver microsomes assessed as 17-aminogeldanamycin formation at 37 degC in presence of reduced GSH by liquid chromatography-tandem mass spectrometry. The format is ADME. The settings on record: read-out: Km(app). On the technique in general: Microsomes from liver hold many membrane-bound enzymes, among them those of drug oxidation.

Series [2] in a line: Terminal half life in human. Particulars: in vivo, read-out: beta t1/2 (converted). The format is ADME, organism-based.
The test system of series [3] is Liver microsome. The experiment in a line: Drug metabolism in human liver microsomes assessed as stability after 45 mins relative to control by liquid chromatography-tandem mass spectrometry. The format is ADME. Particulars: 0.75 h. A digest of the protocol: (§1)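 Substrate (5 µM final) was incubated at 37°C with HLMs (1 mg/ml; boiled HLMs as negative control) in 0.1 M phosphate buffer with 3.3 mM MgCl2 and 1 mM β-NADPH, with or without 5 mM reduced GSH. Aliquots were taken at 1, 5, 10, 15, 30, 45, 60 and 120 min and quenched with ice-cold acetonitrile containing internal standard. Samples were analysed by LC-MS/MS, with values given as percent of the analyte/internal-standard peak area ratio at 1 min.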

Series [4] deals with Liver microsome. The series can be described thus: Retention time in human liver microsomes treated with 10 uM […] after 2 hrs by liquid chromatography-tandem mass spectrometry. The format is ADME. A digest of the protocol:
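17-DMAG (10 µM initial) was incubated with HLMs (1 mg/ml) in 0.1 M phosphate buffer with 3.3 mM MgCl2 and 1 mM β-NADPH at 37°C for 2 h alongside negative controls, then quenched with ice-cold acetonitrile. Samples were run on a C18 column with a 0.1% formic acid/ammonium formate–acetonitrile gradient (10–90% B in 10 min) using MS full scan, MRM, EPI and MS3 scans.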

Series [5] has as its system Liver microsome. The series can be described thus: Drug level in boiled human liver microsomes treated with geldanamycin after 2 hrs. The format is ADME. A digest of the protocol:
as §1

The subject of series [6] is Liver microsome. The series can be described thus: Drug level in human liver microsomes treated with 1 uM 17-DMAG by liquid chromatography-tandem mass spectrometry in presence of 1 uM quinidine CYP2D6 inhibitor. The format is ADME. A digest of the protocol:
(§2)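 Pooled HLMs in 0.1 M phosphate buffer pH 7.4 with 1 mM β-NADPH, 3.3 mM MgCl2 and the selective inhibitor were preincubated 3 min at 37°C in a shaking water bath. 17-DMAG (1 µM final) was then added and incubated 20 min at 37°C, with parallel no-inhibitor controls. M1, M2, M3, M4 and M6 were quantified by LC-MS/MS MRM. Inhibition was taken as the ratio of metabolite formed with versus without inhibitor.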

Series [7] concerns Liver microsome. The experiment in a line: Drug level in human liver microsomes treated with 1 uM 17-DMAG by liquid chromatography-tandem mass spectrometry in presence of 10 uM ticlopidine CYP2B6 inhibitor. The format is ADME. A digest of the protocol: as §2
For series [8], the system named is Liver microsome. The series can be described thus: Drug level in human liver microsomes treated with 1 uM 17-DMAGby liquid chromatography-tandem mass spectrometry in presence of 1 uM sulfaphenazole CYP2C9 inhibitor. The format is ADME. A digest of the protocol: as §2
The subject of series [9] is Liver microsome. The experiment in a line: Drug level in human liver microsomes treated with 1 uM 17-DMAG by liquid chromatography-tandem mass spectrometry in presence of 1 uM tranylcypromine CYP2A6 inhibitor. The format is ADME. A digest of the protocol:
as §2

For series [10], the system named is Liver microsome. The experiment in a line: Drug level in human liver microsomes treated with 1 uM 17-DMAG by liquid chromatography-tandem mass spectrometry in presence of 10 uM diethyldithiocarbamate CYP2E1 inhibitor. The format is ADME. A digest of the protocol: as §2
For series [11], the system named is Liver microsome. The experiment in a line: Drug level in human liver microsomes treated with 1 uM 17-DMAG by liquid chromatography-tandem mass spectrometry in presence of 1 uM quercetin CYP2C8 inhibitor. The format is ADME. A digest of the protocol:
as §2

Series [12] concerns Liver microsome. The series can be described thus: Drug level in human liver microsomes treated with 1 uM 17-DMAG by liquid chromatography-tandem mass spectrometry in presence of 10 uM alpha-naphthoflavone CYP1A2 inhibitor. The format is ADME. A digest of the protocol:
as §2

Series [13] addresses Cytochrome P450 3A4 (Homo sapiens, UniProt P08684). The experiment in a line: Drug level assessed as human recombinant CYP3A4-mediated oxidative metabolism treated with 1 uM 17-DMAG after 30 mins by liquid chromatography-tandem mass spectrometry. The format is ADME. The settings on record: recombinant enzyme, 0.5 h. A digest of the protocol: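 Recombinant human P450 (E. coli-expressed, coexpressed with cytochrome b5), 20 pmol per 200 µl incubation with 0.2 mg reduced β-NADPH and 3.3 mM MgCl2 in 0.1 M phosphate buffer pH 7.4. Preincubated at 37°C in a shaking water bath, then 1 µM 17-DMAG added. E. coli control microsomes lacking P450 cDNA served as negative control. Metabolite (M1–M4, M6) formation rates were read by LC-MS/MS MRM and expressed as percent of the CYP3A4 rate.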

The nature of series [14]: Drug metabolism in human liver microsomes assessed as stability after 5 mins relative to control in presence of reduced GSH by liquid chromatography-tandem mass spectrometry. The format is ADME. A digest of the protocol: as §1
The nature of series [15]: Drug metabolism in human liver microsomes assessed as stability after 120 mins relative to control in presence of reduced GSH by liquid chromatography-tandem mass spectrometry. The format is ADME. Particulars: read-out: Stability. A digest of the protocol: as §1
Series [16] in a line: Drug metabolism in human liver microsomes assessed as stability after 2 hrs relative to control by liquid chromatography-tandem mass spectrometry. The format is ADME. Particulars: read-out: Stability. A digest of the protocol:
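Pooled human liver microsomes (1 mg/ml) were incubated at 37°C with substrate (5 µM final), 1 mM β-NADPH and 3.3 mM MgCl2 in 0.1 M phosphate buffer, with or without 5 mM reduced GSH. Aliquots were taken from 1 to 120 min and quenched in ice-cold acetonitrile containing internal standard. LC-MS/MS peak-area ratios to internal standard were normalised to the 1-min sample.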

Series [17] is described as follows: Drug metabolism in human liver microsomes assessed as stability during first 5 mins relative to control in presence of reduced GSH by liquid chromatography-tandem mass spectrometry. The format is ADME. Particulars: read-out: Stability. A digest of the protocol:
as §1

For series [18], the system named is Liver microsome. The experiment in a line: Drug metabolism in human liver microsomes assessed as 17-(allylamino)-17-demethoxygeldanamycin hydroquinone formation after 1 hr relative to control by liquid chromatography-tandem mass spectrometry. The format is ADME. A digest of the protocol: as §1
For series [19], the system named is Liver microsome. The series can be described thus: Drug metabolism in human liver microsomes assessed as (4E,6Z,8S,9S,10E,12S,13R,14S,16R)-19-(2-(dimethylamino)ethylamino)-8,13-dihydroxy-14-methoxy-4,10,12,16-tetramethyl-3,20,22-trioxo-2-azabicyclo[16.3.1]docosa-1(21),4,6,10,18-pentaen-9-yl carbamate formation at 1 uM 17-DMAG by liquid chromatography-tandem mass spectrometry in presence of 1 uM ketoconazole CYP3A inhibitor. The format is ADME.

Structures are written as SMILES.

Chain of Cytochrome P450 3A4 (P08684 whole entry): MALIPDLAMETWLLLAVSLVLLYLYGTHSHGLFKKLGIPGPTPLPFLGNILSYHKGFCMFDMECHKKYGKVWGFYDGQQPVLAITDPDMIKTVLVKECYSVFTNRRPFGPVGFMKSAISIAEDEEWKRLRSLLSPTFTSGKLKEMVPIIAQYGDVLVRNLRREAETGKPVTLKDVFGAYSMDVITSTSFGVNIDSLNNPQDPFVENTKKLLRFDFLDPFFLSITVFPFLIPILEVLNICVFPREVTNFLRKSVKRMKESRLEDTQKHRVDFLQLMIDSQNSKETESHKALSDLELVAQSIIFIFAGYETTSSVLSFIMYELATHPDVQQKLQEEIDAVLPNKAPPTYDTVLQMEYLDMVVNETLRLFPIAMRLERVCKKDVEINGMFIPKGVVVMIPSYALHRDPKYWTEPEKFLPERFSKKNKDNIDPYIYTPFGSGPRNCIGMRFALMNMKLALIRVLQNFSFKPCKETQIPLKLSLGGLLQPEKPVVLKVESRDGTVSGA

For `C=CCNC1=C2C[C@@H](C)C[C@H](OC)[C@H](O)[C@@H](C)/C=C(\C)[C@H](OC(N)=O)[C@@H](OC)/C=C\C=C(/C)C(=O)NC(=CC1=O)C2=O` [TANESPIMYCIN], in series [1], the Km – broadly, the concentration of substrate that gives half-maximal velocity – was 29.1 µM. For the same compound, in [2], the half-life is 4 h. Moreover, the Stability result in series [3] was “Unstable”.

With `CO[C@H]1/C=C\C=C(/C)C(=O)NC2=CC(=O)C(/N=C/CN(C)C)=C(C[C@@H](C)C[C@H](OC)[C@H](O)[C@@H](C)/C=C(\C)[C@@H]1OC(N)=O)C2=O`, the Retention_time in series [4] was found to be 8.4 min.

As to `COc1c(O)cc2c(O)c1C[C@@H](C)C[C@H](OC)[C@H](O)[C@@H](C)/C=C(\C)[C@H](OC(N)=O)[C@@H](OC)/C=C\C=C(/C)C(=O)N2`, in [5], the Drug metabolism result is listed as “metabolite_detected”.

As to `CO[C@H]1/C=C\C=C(/C)C(=O)NC2=CC(=O)C(NC(O)CN(C)C)=C(C[C@@H](C)C[C@H](OC)[C@H](O)[C@@H](C)/C=C(\C)[C@@H]1OC(N)=O)C2=O` (some centres not stated), the Drug metabolism entry in series [6], in series [7], in [8], in series [9], in [10] and in series [11] was “metabolite_detected” throughout. The Drug metabolism entry in [12] and in [13] was “metabolite_detected” each time. Further, in series [4], the Retention_time is reported as 9.04 min.

On to `COC1=C2C[C@@H](C)C[C@H](OC)[C@H](O)[C@@H](C)/C=C(\C)[C@H](OC(N)=O)[C@@H](OC)/C=C\C=C(/C)C(=O)NC(=CC1=O)C2=O` [GELDANAMYCIN], for which the remaining at 5 min in [14] and in [17] was 75.3% throughout. Further, the remaining at 2 h in [15] stood at 46.6%; in series [16] it was 73%.

For `CO[C@H]1/C=C\C=C(/C)C(=O)NC2=CC(=O)C(NCCN(C)C)=C(C[C@@H](C)C[C@H](OC)[C@H](O)[C@@H](C)/C=C(\CO)[C@@H]1OC(N)=O)C2=O`, the Drug metabolism result in series [6], in series [7], in series [8], in series [9], in [10] and in series [11] was “metabolite_detected” in each case. In addition, the Drug metabolism entry in [12] and in series [13] was “metabolite_detected” in each case. For the same compound, the Retention_time in [4] was 8.21 min.

As for `CO[C@H]1/C=C\C=C(/C)C(=O)NC2=CC(=O)C(NCCN(C)C)=C(C[C@@H](C)C[C@H](O)[C@H](O)[C@@H](C)/C=C(\C)[C@@H]1OC(N)=O)C2=O`, the Drug metabolism entry in series [6], in series [7], in series [8], in series [9], in [10] and in [11] was “metabolite_detected” in each case. The Drug metabolism result in [12] and in series [13] was “metabolite_detected” each time. Also, the Retention_time in series [4] turned out to be 7.57 min.

Take `C=CCNc1c(O)cc2c(O)c1C[C@@H](C)C[C@H](OC)[C@H](O)[C@@H](C)/C=C(\C)[C@H](OC(N)=O)[C@@H](OC)/C=C\C=C(/C)C(=O)N2` [RETASPIMYCIN]: the Drug metabolism result in [18] is on record as “metabolite_not_detected”.

As for `CO[C@H]1C[C@H](C)CC2=C(NCCN(C)C)C(=O)C=C(NC(=O)/C(C)=C/C=C\[C@H](O)[C@@H](OC(N)=O)/C(C)=C/[C@H](C)[C@H]1O)C2=O`, the Drug metabolism result in [6] was “metabolite_detected”; in series [7], “metabolite_detected”; in [8], “metabolite_detected”; in series [19], “metabolite_not_detected”; in series [9], “metabolite_detected”; in series [10], “metabolite_detected”. Besides, the Drug metabolism result in series [11], in [12] and in series [13] was “metabolite_detected” each time. For the same compound, the Retention_time in [4] is recorded as 7.13 min.
